We go through one molecule from article PMC7985749 (CNS Drugs, 2021).

Structures are written as SMILES.

Series [1] in a line: CSF pharmacokinetics substudy. It is filed as in vivo, human. The following applies: for Kp at 2 h / Kp at 6 h / Kp at 12 h / concentration at 2 h / concentration at 6 h / concentration at 12 h: male, human, oral; for Kp at 2 h / Kp at 6 h / Kp at 12 h: CSF / unbound plasma. The procedure, abridged:
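Open-label cohorts of healthy volunteers got a single oral dose of 2 or 4 mg. CSF and plasma were sampled predose and at preset timepoints, n = 3 subjects per timepoint. Levels were measured by GLP-validated LC-MS/MS: ethyl acetate liquid–liquid extraction, C18 column, positive ESI, deuterated internal standard. LLOQ was 50 pg/mL (CSF) and 10 pg/mL (plasma). Unbound plasma concentration was total corrected by an in vitro dialysis fraction unbound.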

In the next series the test system is platelet levels. The series is described as follows: Platelet levels. It is filed as in vivo, human. The gist of the method:
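Young volunteers took the test compound or placebo orally once daily for 5 days, 0.2–4 mg/day; older adults took 2.5 mg/day. Platelets were counted in hematology safety blood samples at preset timepoints through 264 h and at follow-up, as % change from baseline. The MID limit included >50% platelet drop or grade ≥1 thrombocytopenia in >50% of active, not placebo, subjects. EC50 and EC80 came from a nonlinear exposure–response fit.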

A short description of series [2]: 28-day GLP toxicology study in rats. The following applies: rat, in vivo, oral.

The Kp is the ratio of the level in a tissue or fluid to that in plasma or blood. As usually defined, the NOAEL is the highest tested level that showed no adverse finding. Regarding `Nc1nnc(CN[C@@H]2C[C@H]2c2ccc(OCc3ccccc3)cc2)o1` [vafidemstat], the “Blood–brain barrier crossing” value in series [1] (CSF cohort, quantifiable CSF concentrations from 2 h post-dose) was “shown to cross the human blood–brain barrier”. In series [1] (2 mg), this molecule came in with a Kp at 2 h of 0.78, a concentration ratio (Kp) at 6 h of 0.74 and a concentration ratio (Kp) at 12 h of 0.92. Besides, in series [1] (4 mg), the partition ratio (Kp) at 2 h worked out at 0.69, the Kp at 6 h was 0.83 and the partition ratio (Kp) at 12 h amounted to 0.91. Besides, in series [1] (CSF, 2 mg), the concentration at 2 h stood at 0.239 ng/mL, the concentration at 6 h turned out to be 0.181 ng/mL and the concentration at 12 h amounted to 0.17 ng/mL. In series [1] (CSF, 4 mg), this molecule returned a concentration at 2 h of 0.387 ng/mL, a concentration at 6 h of 0.734 ng/mL and a concentration at 12 h of 0.55 ng/mL. In series [1] (plasma (unbound), 2 mg), this molecule showed a concentration at 2 h of 0.316 ng/mL, a concentration at 6 h of 0.248 ng/mL and a concentration at 12 h of 0.186 ng/mL. Moreover, in series [1] (plasma (unbound), 4 mg), the concentration at 2 h is 0.59 ng/mL, the concentration at 6 h was found to be 0.871 ng/mL and the concentration at 12 h is 0.609 ng/mL. For the same molecule, in the series with platelet levels (MAD, 5 days), the Maximum tolerated dose came to 2.5 mg/day and the “Minimum intolerable dose (MID) as defined per protocol” value is listed as 4 mg/day. Further, the Platelet levels result with platelet levels (any SAD dose level or up to MAD dose III (1.0 mg/day)) is reported as “no variations”. Further, the “Platelet level drops from baseline versus exposure” value with platelet levels (at Cmax,ss of ~ 100 ng/mL and AUCss of ~ 1000 ng·h/mL) was ~ 50%. Moreover, in series [2], the no observed adverse effect level (NOAEL) at 28 days is 0.2 mg/kg.
